The source of these data is ChEMBL document CHEMBL4390650, “Design, synthesis and biological evaluation of 2-(phenoxymethyl)-5-phenyl-1,3,4-oxadiazole derivatives as anti-breast cancer agents” (Eur J Med Chem, 2019).

Experiment [1] deals with MDA-MB-453. Briefly: Cytotoxicity against human MDA-MB-453 cells assessed as reduction in cell viability incubated for 48 hrs by MTT assay. The class given is functional, cell-based. The conditions noted are these: for IC50: MDA-MB-453, 48 h. Summed up: (§1)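 Cells came from NCCS Pune and were grown in DMEM with 10% FBS at 37°C, 5% CO2, then trypsinized at 70-80% confluence. About 5,000 cells/well were seeded and allowed 24 h to recover. Compounds in DMSO, up to 100 μM, were added for 48 h against DMSO-only controls. The medium was then changed and MTT (5 mg/ml stock) added for 4 h. Formazan was dissolved in DMSO and read at 560 nm. Values are mean ± SD of three independent experiments in triplicate.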

For the next experiment, the system named is MCF-10A. Briefly: Cytotoxicity against human MCF10A cells assessed as reduction in cell viability incubated for 48 hrs by MTT assay. The class given is cell-based. The procedure, abridged: as §1
For another experiment, the system named is MCF7. Briefly: Cytotoxicity against human MCF7 cells assessed as reduction in cell viability incubated for 48 hrs by MTT assay. The conditions noted are these: for IC50: MCF7, 48 h. The class given is functional, cell-based. The procedure, abridged:
as §1

Experiment [2] has as its target DNA (cytosine-5)-methyltransferase 3B (Homo sapiens) (UniProt Q9UBC3). Briefly: Inhibition of DNMT3B (unknown origin) at 100 uM using cytosine-rich DNA substrate by ELISA relative to untreated control. Summed up: (§2)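 DNMT activity was measured with a commercial DNA methyltransferase activity/inhibition screening kit, following the manufacturer's instructions.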
For orientation: In an ELISA, binding on a coated surface is turned into a signal by an enzyme label.

The test system of experiment [3] is MDA-MB-453. Briefly: Induction of morphological changes in human MDA-MB-453 cell assessed as induction of cell membrane blebbing at 10 uM incubated for 48 hrs by acridine orange and ethidium bromide staining based inverted fluorescent microscopy. It counts as functional. The procedure, abridged: (§3)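 MDA-MB-453 cells were seeded at 5×10⁵/well and incubated overnight at 37°C, 5% CO2, then treated for 48 h. They were stained 5 min with a 1:1 acridine orange/ethidium bromide mix (each dye 100 μg/ml) and imaged immediately under an inverted fluorescence microscope. Scoring: live cells green, late apoptotic orange, necrotic red.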

The test system of experiment [4] is MDA-MB-453. Briefly: Induction of morphological changes in human MDA-MB-453 cell assessed as induction of chromatin condensation at 10 uM incubated for 48 hrs by acridine orange and ethidium bromide staining based inverted fluorescent microscopy. It counts as functional. The procedure, abridged: as §3
The test system of experiment [5] is MDA-MB-453. Briefly: Induction of necrosis in human MDA-MB-453 cells at 10 uM incubated for 48 hrs by acridine orange and ethidium bromide staining based inverted fluorescent microscopy. The class given is functional, cell-based. Summed up: as §3
For experiment [6], the system named is MDA-MB-453. Briefly: Induction of apoptosis in human MDA-MB-453 cells assessed as increase in p53 protein expression incubated for 48 hrs by Western blot analysis. The class given is functional, cell-based. Summed up:
(§4)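 Western blot of treated MDA-MB-453 cells, with GAPDH as loading control.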
On the technique in general: In western blotting, separated proteins are transferred to a membrane and probed.

The target of experiment [7] is DNA (cytosine-5)-methyltransferase 1 (Homo sapiens) (UniProt P26358). Briefly: Inhibition of DNMT1 (unknown origin) at 100 uM using cytosine-rich DNA substrate by ELISA relative to untreated control. The procedure, abridged:
as §2

Experiment [8] concerns MDA-MB-453. Briefly: Induction of morphological changes in human MDA-MB-453 cell assessed as induction of protrusion elongation at 10 uM incubated for 48 hrs by acridine orange and ethidium bromide staining based inverted fluorescent microscopy. It counts as functional. Summed up: as §3
The test system of experiment [9] is MDA-MB-453. Briefly: Induction of apoptosis in human MDA-MB-453 cells assessed as increase in SMAD7 protein expression at 10 uM incubated for 48 hrs by Western blot analysis. It counts as functional, cell-based. The procedure, abridged:
as §4

Experiment [10] concerns MDA-MB-453. Briefly: Induction of apoptosis in human MDA-MB-453 cells at 10 uM incubated for 48 hrs by acridine orange and ethidium bromide staining based inverted fluorescent microscopy. It counts as functional, cell-based. The procedure, abridged:
as §3

Activity calls are given as the source filed them. The rule behind the calls is not given here.

Sequence of DNA (cytosine-5)-methyltransferase 1 (Homo sapiens) (P26358 whole entry): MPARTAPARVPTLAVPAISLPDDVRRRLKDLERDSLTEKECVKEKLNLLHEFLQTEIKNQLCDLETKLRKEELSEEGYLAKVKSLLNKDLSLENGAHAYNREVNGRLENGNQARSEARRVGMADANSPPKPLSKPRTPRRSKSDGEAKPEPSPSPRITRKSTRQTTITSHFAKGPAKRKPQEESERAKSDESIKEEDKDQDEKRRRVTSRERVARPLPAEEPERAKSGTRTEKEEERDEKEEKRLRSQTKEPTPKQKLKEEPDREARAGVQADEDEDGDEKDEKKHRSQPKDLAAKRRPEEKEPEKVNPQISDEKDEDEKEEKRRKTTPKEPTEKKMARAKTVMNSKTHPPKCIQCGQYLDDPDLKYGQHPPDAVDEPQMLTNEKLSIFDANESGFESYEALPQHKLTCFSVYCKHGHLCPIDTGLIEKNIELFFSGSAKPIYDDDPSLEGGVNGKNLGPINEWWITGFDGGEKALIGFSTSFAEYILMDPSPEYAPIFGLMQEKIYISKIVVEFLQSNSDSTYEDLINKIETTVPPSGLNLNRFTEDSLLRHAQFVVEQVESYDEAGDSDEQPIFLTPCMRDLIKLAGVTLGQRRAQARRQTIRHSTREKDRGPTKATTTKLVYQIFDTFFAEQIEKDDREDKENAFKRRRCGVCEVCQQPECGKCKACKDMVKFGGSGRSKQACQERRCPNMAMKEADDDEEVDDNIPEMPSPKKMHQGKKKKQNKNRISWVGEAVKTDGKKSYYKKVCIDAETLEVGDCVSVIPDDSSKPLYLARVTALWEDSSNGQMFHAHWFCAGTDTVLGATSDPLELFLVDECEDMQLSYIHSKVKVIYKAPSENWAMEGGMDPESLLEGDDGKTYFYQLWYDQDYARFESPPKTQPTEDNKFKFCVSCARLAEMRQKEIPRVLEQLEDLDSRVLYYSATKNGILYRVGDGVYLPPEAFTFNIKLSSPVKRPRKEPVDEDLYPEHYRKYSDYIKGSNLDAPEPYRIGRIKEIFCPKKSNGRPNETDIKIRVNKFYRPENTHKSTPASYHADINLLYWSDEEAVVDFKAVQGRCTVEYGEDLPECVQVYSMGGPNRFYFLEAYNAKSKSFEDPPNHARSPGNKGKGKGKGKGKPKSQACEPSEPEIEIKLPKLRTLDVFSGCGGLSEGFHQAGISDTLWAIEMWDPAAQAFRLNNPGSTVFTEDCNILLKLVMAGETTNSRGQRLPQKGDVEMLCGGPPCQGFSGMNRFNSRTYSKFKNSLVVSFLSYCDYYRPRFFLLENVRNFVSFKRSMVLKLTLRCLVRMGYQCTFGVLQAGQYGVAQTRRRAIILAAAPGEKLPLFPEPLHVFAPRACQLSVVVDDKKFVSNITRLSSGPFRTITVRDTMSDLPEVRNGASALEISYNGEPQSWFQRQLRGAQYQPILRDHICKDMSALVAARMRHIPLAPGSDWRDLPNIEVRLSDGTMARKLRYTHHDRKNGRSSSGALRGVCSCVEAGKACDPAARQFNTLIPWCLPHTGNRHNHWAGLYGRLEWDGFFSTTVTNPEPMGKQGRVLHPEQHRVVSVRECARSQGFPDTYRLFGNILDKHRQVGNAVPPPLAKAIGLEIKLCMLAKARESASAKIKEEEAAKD

The term IC50 denotes the midpoint of a concentration-inhibition curve. `N#Cc1ccc(OCc2nnc(-c3ccc(Cl)cc3)o2)cc1F`: the results for the half-maximal inhibitory concentration (IC50) in the experiment with MDA-MB-453 [1], with MCF-10A and with MCF7 were above 50 µM, above 100 µM and 48.3 µM, respectively.
For the compound `COc1ccc(-c2nnc(COc3ccc(-c4nnco4)cc3)o2)cc1`, the half-maximal inhibitory concentration (IC50) in the experiment with MDA-MB-453 [1] was 36.2 µM; in the experiment on MCF-10A, above 100 µM; in the experiment on MCF7, 31.2 µM.
In the case of `COc1cc(C#N)ccc1OCc1nnc(-c2ccc(C)cc2)o1`, the figures for the IC50 in the experiment with MDA-MB-453 [1], in the experiment on MCF-10A and in the experiment with MCF7 were 38.4 µM, above 100 µM and 27.1 µM, respectively.
With `Clc1ccc(-c2nnc(COc3ccc(-c4nnco4)cc3)o2)cc1`, the IC50 in the experiment with MDA-MB-453 [1] was above 50 µM; in the experiment with MCF-10A it was above 100 µM; with MCF7, 45.2 µM.
Take `N#Cc1ccc(OCc2nnc(-c3ccccc3)o2)cc1F`: the figures for the 50% inhibitory concentration (IC50) with MDA-MB-453 [1], in the experiment on MCF-10A and in the experiment on MCF7 were above 50 µM, above 100 µM and above 50 µM, respectively.
As to `COc1ccc(-c2nnc(COc3ccc(C#N)c(F)c3)o2)cc1`, the IC50 in the experiment on MDA-MB-453 [1] was 45.5 µM; in the experiment with MCF-10A, above 100 µM; with MCF7 it was 42.1 µM.
Turning to `Fc1ccc(-c2nnc(COc3ccc(-c4nnco4)cc3)o2)cc1`, the IC50 in the experiment with MDA-MB-453 [1] was 38.2 µM; with MCF-10A, above 100 µM; in the experiment with MCF7, 35.6 µM.
On to `c1ccc(-c2nnc(COc3ccc(-c4nnco4)cc3)o2)cc1`, for which the IC50 was above 50 µM in the experiment with MDA-MB-453 [1], above 100 µM in the experiment on MCF-10A and above 50 µM with MCF7.
The term inhibition denotes the drop in the measured response relative to a control, in per cent. High values mean strong suppression, low ones little suppression. With `COc1cc(C#N)ccc1OCc1nnc(-c2ccc(F)cc2)o1`, the Activity result with MDA-MB-453 [1], with MDA-MB-453 [6] and with MCF7 was “Dose-dependent effect” throughout. Moreover, the 50% inhibitory concentration (IC50) is 10.5 µM with MDA-MB-453 [1], above 100 µM in the experiment on MCF-10A and 10.2 µM in the experiment on MCF7. The inhibition in experiment [2] came out at 33%; in experiment [7], 10%. The outcome in the experiment with MDA-MB-453 [3], in the experiment with MDA-MB-453 [4], with MDA-MB-453 [5], with MDA-MB-453 [8], in the experiment with MDA-MB-453 [9] and in the experiment with MDA-MB-453 [10] was Active.
As for `COc1cc(C#N)ccc1OCc1nnc(-c2ccccc2)o1`, the IC50 in the experiment with MDA-MB-453 [1] was 40.1 µM; with MCF-10A, above 100 µM; in the experiment on MCF7, 32.2 µM.
As to `Cc1ccc(NC(=O)c2ccc(CN3CCN(C)CC3)cc2)cc1Nc1nccc(-c2cccnc2)n1` [IMATINIB], the 50% inhibitory concentration (IC50) with MDA-MB-453 [1] is 12.8 µM; with MCF-10A it was above 100 µM.
`Cc1ccc(-c2nnc(COc3ccc(-c4nnco4)cc3)o2)cc1`: the results for the IC50 in the experiment on MDA-MB-453 [1], in the experiment on MCF-10A and in the experiment on MCF7 were above 50 µM, above 100 µM and above 50 µM, respectively.
For `COc1ccc(-c2nnc(COc3ccc(C#N)cc3OC)o2)cc1`, the IC50 with MDA-MB-453 [1] was 13 µM; with MCF-10A, above 100 µM; with MCF7 it was 11.1 µM.
For `N#Cc1ccc(OCc2nnc(-c3ccc(F)cc3)o2)cc1F`, the half-inhibitory concentration (IC50) in the experiment on MDA-MB-453 [1] was 25.1 µM; in the experiment on MCF-10A, 84.2 µM; in the experiment with MCF7, 20.4 µM.
For `COc1cc(C#N)ccc1OCc1nnc(-c2ccc(Cl)cc2)o1`, the IC50 was determined as 33.9 µM in the experiment on MDA-MB-453 [1], 89.5 µM in the experiment with MCF-10A and 21.5 µM in the experiment on MCF7.
As to `Cc1ccc(-c2nnc(COc3ccc(C#N)c(F)c3)o2)cc1`, the half-maximal inhibitory concentration (IC50) was above 50 µM in the experiment on MDA-MB-453 [1], above 100 µM in the experiment on MCF-10A and above 50 µM in the experiment with MCF7.
